Screening data (PubChem)
In the library only some 3.5% were active in any assay of this set; here they are far more common.
RGS4 block: inhibitors of human RGS4 | HEK293 M3R/RGS4 inducible, Fluo-4 calcium flux; hits give high values; triggered by carbachol at its EC20 | AID 463165 | 0.45% of 310,000 active | P49798 | B-score at 10 µM;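 active = B-score, a plate-corrected calcium signal, over three deviations above library mean, with baseline fluorescence within five deviations of library mean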;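 note: RGS4 expression induced by doxycycline in cells with stable M3 receptor; B-score is computed from the integrated fluorescence ratio over baseline after carbachol; higher B-score means a larger calcium signal and so more RGS4 inhibition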
Target sequence (P49798 whole entry, looked up): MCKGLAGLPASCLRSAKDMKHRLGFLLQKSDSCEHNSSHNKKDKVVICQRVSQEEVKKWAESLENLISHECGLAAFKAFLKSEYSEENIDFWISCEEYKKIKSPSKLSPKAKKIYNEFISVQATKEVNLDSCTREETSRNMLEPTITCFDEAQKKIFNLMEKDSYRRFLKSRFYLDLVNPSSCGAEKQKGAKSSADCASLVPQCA
MrgX1 PAM: human MrgX1 positive allosteric modulation, primary screen | Q96LB2 | MrgX1-HEK293, Fluo-4 calcium flux, FDSS; hits give high values | B-score at 10 µM | 0.63% of 310,000 active | AID 588675;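 active = plate-corrected calcium response at least 3 library SD above typical, normal starting fluorescence, not activating the receptor alone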;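 note: compound read alongside a low EC10 to EC30 dose of BAM8-22 agonist; peak minus trough fluorescence over baseline measured at the second addition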
Target sequence (Q96LB2 whole entry, looked up): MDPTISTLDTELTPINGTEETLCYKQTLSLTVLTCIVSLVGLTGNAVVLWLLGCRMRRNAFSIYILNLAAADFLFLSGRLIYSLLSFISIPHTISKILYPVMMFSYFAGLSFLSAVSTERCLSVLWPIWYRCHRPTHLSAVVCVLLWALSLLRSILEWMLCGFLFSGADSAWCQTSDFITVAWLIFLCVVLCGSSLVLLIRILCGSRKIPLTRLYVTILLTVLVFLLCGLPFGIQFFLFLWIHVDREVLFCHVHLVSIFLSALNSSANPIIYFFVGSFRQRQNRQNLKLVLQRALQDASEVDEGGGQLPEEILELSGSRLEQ
RGS4 pot: potentiators or activators of RGS4; HEK293 M3R/inducible RGS4, carbachol calcium flux Fluo4; hits give low values; 0.92% of 310,000 active; AID 463111; B-score at 10 µM;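 active = B-score of the integrated calcium signal more than 4 SD below the library mean, with starting fluorescence not abnormally high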;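 note: negative B-score means reduced calcium response which marks RGS4 activation or potentiation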
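Material: Inducible-RGS4 HEK293 cells carrying M3 receptor; also added: carbachol at ECmax as muscarinic agonist stimulus; incubation: compound preincubation 20 min at room temperature before agonist; signal: Fluo4-AM (2 µM) calcium-flux fluorescence, kinetic read; measure: integrated calcium ratio converted to B score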
MrgX1 antag: human MrgX1 receptor antagonism, primary screen; AID 588676; 1.3% of 310,000 active; MRGX1-HEK293 calcium flux, Fluo-4, BAM8-22 antagonism; hits give low values; B-score at 10 µM;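 active = calcium-response B-score plate-corrected more than 3 library SD below zero, starting fluorescence within 5 deviations, no agonist response on first addition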;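 note: peak minus trough fluorescence over baseline after final BAM8-22 challenge near maximal dose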
MrgX1 agonist: human MrgX1 receptor agonism, primary screen. Q96LB2. MrgX1-HEK293 cells, Fluo-4 calcium fluorescence, agonist mode; hits give high values. AID 588627. 0.44% of 310,000 active. B-score at 10 µM;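 active = calcium response B-score plate-corrected fluorescence ratio at least 3 library SD, with starting fluorescence B-score inside 5 SD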
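System – MrgX1-expressing HEK293 cells · Incubation – cells plated overnight, dye loaded 0.5 h 37 °C, 0.5 h room temperature · Technique – kinetic Fluo-4 NW fluorescence of intracellular calcium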
MrgX1 ant reconf: reconfirmed antagonist of human MrgX1 receptor signaling. MrgX1-HEK293, BAM8-22 calcium flux, Fluo-4; hits give low values. shares compounds with MrgX1 antag. remaining BAM8-22 calcium response % of control (hits give low values), % at 10 µM. 19% of 2,300 active;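 active = remaining agonist calcium response no higher than 100% minus 3 SD of agonist-only control wells, with starting fluorescence near control levels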;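 note: agonist BAM8-22 given at a near maximal EC90 to ECmax level; peak minus minimum fluorescence divided by baseline after agonist addition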
HEK293 Ca flux: counter-screen for MrgX1 antagonists: effect in parental HEK293 cells. AID 624111. 2% of 4,000 active. Fluo-4 calcium fluorescence, FDSS. fluorescence ratio F(max-min)/F0 at 10 µM. shares compounds with MrgX1 antag;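 active = duplicate-averaged calcium fluorescence ratio at least three times the standard deviation of buffer wells, a nonspecific response in parental cells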
HEK293 Ca counter: MrgX1 allosteric activator counter-screen hit in parental HEK293 cells; 0.4% of 4,000 active; parental HEK293 calcium flux, Fluo-4 fluorescence ratio; hits give high values; shares compounds with MrgX1 antag; fluorescence ratio F(max-min)/F0 at 10 µM;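 active = calcium fluorescence ratio, averaged over duplicates, at least 3 SD of the buffer-well ratio, meaning a nonspecific response in receptor-free cells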;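 note: untransfected parental HEK293 lacking MrgX1 used as counterscreen for MrgX1 allosteric activators; fluorescence change taken during the second addition on a kinetic imager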
HEK293 Ca cntr2: counter-screen for MrgX1 activators: effect in parental HEK293 cells; 8.7% of 4,000 active; shares compounds with MrgX1 antag; Fluo-4 calcium fluorescence (FDSS); hits give high values; fluorescence ratio F(max-min)/F0 at 10 µM;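 active = calcium fluorescence ratio at least three times the spread of buffer wells, meaning a non-specific response in parental cells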
An asterisk follows results filed as active; i = inactive; . = no result shown.

SMILES	RGS4 block	MrgX1 PAM	RGS4 pot	MrgX1 antag	MrgX1 agonist	MrgX1 ant reconf	HEK293 Ca flux	HEK293 Ca counter	HEK293 Ca cntr2
Cc1ccc(NC(=O)CSc2ncnc3ccccc23)cc1S(=O)(=O)N1CCCCCC1	i	i	i	-5.3*	i	67%*	i	i	i
Cc1ccc(N2C(=O)c3ccccc3C2C(=O)c2ccc(O)cc2O)cc1 (centres undefined)	i	i	i	i	i	.	.	.	.
COc1ccc(C2c3c(-c4ccccc4O)n[nH]c3C(=O)N2Cc2ccco2)cc1OC (centres undefined)	i	i	i	i	i	.	.	.	.
Cc1ccc(NC(=O)Nc2ccc(F)cc2)cc1Cl	i	i	i	-6.1*	i	71%*	i	i	i
O=C(Cn1cnc2c(nnn2Cc2ccc(F)cc2)c1=O)NCc1ccc(F)cc1	i	i	i	i	i	.	.	.	.
COc1cccc(CNc2nc(SC)ncc2CO)c1	i	i	i	-4.8*	i	80%*	i	i	i
CCn1nc(C(=O)NNC(=O)CCOc2cc(C)ccc2C)c2ccccc2c1=O	i	i	i	i	i	.	.	.	.
CCNc1ccc2noc3c2c1C(=O)c1ccccc1-3	i	i	i	-4.8*	i	i	0.58*	i	i
OCCN1CCN(C2Cc3cc(Cl)ccc3Sc3ccc(Cl)cc32)CC1 (centres undefined) (tested in a mixture with another compound)	i	i	i	i	i	.	.	.	.
Cc1ccc(CN2CCN(Cc3cn[nH]c3C3CCCCC3)CC2CCO)cc1 (centres undefined)	i	i	i	i	i	.	.	.	.
COc1cc(NC(=O)CCN2CCN(c3ccccc3F)CC2)cc(OC)c1	i	i	i	-4.8*	i	i	i	i	i
CCc1c(C)c2c(C)nn(-c3ccccc3)c2[nH]c1=O	i	i	i	-4.6*	i	85%*	i	i	i
C=CCn1c(N2CCCC2)nc2c1c(=O)[nH]c(=O)n2C	i	i	i	-8.7*	i	i	i	i	i
CCOC(=O)N1CCC(=NNC(=O)c2ccccc2F)CC1	.	i	.	i	i	.	.	.	.
COc1ccc2oc(=O)cc(CN3CCN(Cc4ccc(OC)c(OC)c4OC)CC3)c2c1	i	i	i	i	i	.	.	.	.
CC1(C)C2CCC(C2)C1(C)NC(=O)CN1CCCC1 (centres undefined)	i	i	i	i	i	.	.	.	.
CCOC(=O)c1c(C)[nH]c(C)c1S(=O)(=O)N(C)CC(=O)Nc1cc(C)ccc1OC	i	i	i	-9.1*	i	i	i	i	i
O=C1NC(NS(=O)(=O)c2ccccc2)(C(F)(F)F)C(=O)N1Cc1ccccc1 (centres undefined)	i	i	i	i	i	.	.	.	.
Cc1cccc(C(=O)OCC(=O)N(C)c2ccccc2)c1C	i	i	i	i	i	.	.	.	.
Cc1ccc(C)c(OCCC(=O)OCC(=O)NC2CCCC2)c1	i	i	i	i	i	.	.	.	.
CC(C)CO/C(=N/S(=O)(=O)c1ccccc1)c1ccccc1	i	i	i	i	i	.	.	.	.
CCC(C)(C)n1nnnc1C(c1ccc2ncccc2c1)N1CCCC(C)C1 (centres undefined)	i	i	i	-6.3*	i	i	i	i	i
O=C(COc1ccc(S(=O)(=O)N2CCCC2)cc1Cl)NCc1ccccn1	i	i	i	-6.2*	i	i	i	i	i
O=C(Nc1ccc(F)c(Cl)c1)Nc1cnccn1	i	i	i	-6.2*	i	i	i	i	i
Cc1ccc(C)c(N2CCN(S(=O)(=O)c3ccc4c(c3)C(C)(C)C(=O)N4C)CC2)c1	i	i	i	i	i	.	.	.	.
SMILES	RGS4 block	MrgX1 PAM	RGS4 pot	MrgX1 antag	MrgX1 agonist	MrgX1 ant reconf	HEK293 Ca flux	HEK293 Ca counter	HEK293 Ca cntr2
CCOc1ccc(C(=O)N2CCN(c3ccccn3)CC2)cc1OCC	i	i	i	-4.8*	i	i	i	i	68*
COc1cc(/C=C2\SC(=S)N(NS(=O)(=O)c3ccc(C)cc3)C2=O)cc(OC)c1OC	i	i	i	i	i	.	.	.	.
Oc1ccc(C[C@@H]2CNCCN2CCc2cc(C(F)(F)F)cc(C(F)(F)F)c2)cc1	i	i	i	i	i	.	.	.	.
CCCCN(C(=O)/C=C/c1ccco1)c1c(N)n(CCC)c(=O)[nH]c1=O	i	i	i	i	i	.	.	.	.
CC(=O)NS(=O)(=O)c1ccc(NC(=S)NC(=O)Cc2ccccc2)cc1	i	i	i	-6.1*	i	i	i	i	i
Cc1ccc(C(=O)Nc2ccc3c(c2)nc(CCNC(=O)c2ccco2)n3C)cc1	i	i	i	i	i	.	.	.	.
O=C(Nc1cccc(C(=O)N2CCCCCC2)c1)c1ccco1	i	i	i	-4.7*	i	i	i	i	i
CC(C)(C)N(Cc1ccccc1)C(=O)COC(=O)CSc1ccc([N+](=O)[O-])cc1	i	i	i	-9.9*	i	i	i	i	i
CCN(CC)C(=O)c1[nH]cnc1C(=O)Nc1ccc(OC)cc1	i	i	i	i	i	.	.	.	.
CCNC(=S)NNC(=O)c1cc(-c2ccc(OCC)cc2)nc2ccccc12	i	i	i	i	i	.	.	.	.
CCOc1ccc2nc(-c3cc(NC(C)=O)ccc3O)sc2c1	i	i	i	i	i	.	.	.	.
Cc1cc(C)n(C(=O)c2cc(F)c(F)cc2C)n1	i	i	i	i	i	.	.	.	.
O=C(CNC(=O)C1CCCCC1)NC1CCCCC1	i	i	i	-4.7*	i	i	i	i	i
CCC(C(=O)Nc1c2c(nn1C(C)(C)C)CS(=O)(=O)C2)c1ccccc1 (centres undefined)	i	i	i	-8.1*	i	i	i	i	i
C=CCc1c(C)nc(SC)nc1Nc1ccc(C(=O)O)cc1	i	i	i	i	i	.	.	.	.
